From PubChem BioAssay
Records with an inconclusive call do not appear.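 How the source made its calls, unless noted: active means viability at or below 27.92% in each of two runs, the all-compound median minus 4 SD; inconclusive means no clear call, values can overlap the other calls; inactive means the rest.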

What was measured:
[1] = OD615 S. cerevisiae growth inhibition, permissive medium, pilot counter-assay, permissive growth control for S. cerevisiae lifespan shortening project (AID 705;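 active means growth inhibition above 25% in both replicates, a cutoff set 3 SD above the mean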); conditions: OD615, 24 h, at 10 µM, stronger effect = higher value
How it was run: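 Timing: 24 h exposure, 30 °C / Material: Saccharomyces cerevisiae strain carrying genetically modified DeaD replicative-lifespan system / Signal: OD at 615 nm / Compound: 10 µM single dose, 0.25% DMSO / Medium: SC raffinose/galactose permissive medium / Evaluation: reduction in yeast growth (OD615)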

[2] = Restrictive medium S. cerevisiae growth inhibition, OD615, pilot screen of yeast lifespan reduction project, restrictive growth control (AID 706;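 active means growth inhibition above a set limit, 3 SD over mean compound inhibition, in both replicates, cut at about 43% in these data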;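 further: modified DeaD lifespan yeast strain shifted to restrictive glucose medium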); conditions: OD615, 48 h, at 10 µM, stronger effect = higher value
How it was run: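 System: Engineered S. cerevisiae DeaD strain | Detection: OD615 | Buffer or medium: CSMM-D glucose medium | Doses: 10 µM compound, 0.25% DMSO | Timing: 4 h pre-growth plus 48 h compound exposure, 30 °C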

[3] = viability gain of MRP-1-high H69AR cells under doxorubicin, pilot screen, MRP-1 activator project, CellTiter-Glo, duplicate (AID 807;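 active means viability increase at or above a cutoff of the median across tested compounds plus 3 SD, cut at about 8.5% in these data, passing the limit was not always enough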;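 further: compound pretreatment 18-22 h then 72 h combined with doxorubicin; 0% = doxorubicin alone and 100% = vehicle without doxorubicin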); conditions: H69AR viability with doxorubicin, CellTiter-Glo luminescence; at 10 µM; stronger effect = higher value
[4] = growth suppression of beta-catenin knockout HCT116, pilot screen, human colon tumor cells (AID 823;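 active means cell viability at or below a set limit in both duplicate runs, the limit being the all-compound median minus 4 SD, cut at about 23% in these data, passing the limit was not always enough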;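 further: 0% = wells killed by 20 µM Hyamine and 100% = untreated DMSO cell wells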); conditions: CellTiter-Glo, 60 h, at 10 µM, stronger effect = lower value
[5] = growth suppression of PTEN-deleted HCT116, pilot screen, cell-based, HCT116 clonal line, CellTiter-Glo (AID 824); conditions: 60 h, at 10 µM, stronger effect = lower value;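 further: 0% = 20 µM Hyamine control and 100% = vehicle cell control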
[6] = inhibitors of the yeast RAM network, pilot screen, dse1pr::URA3 reporter, 5-FOA selection (AID 869;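 active means inhibition over a set limit, the all-compound mean plus 3 SD, in both replicate runs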;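 further: 0% = DMSO wells with no growth and 100% = 10 µM 1-NA-PP1 with full growth; RAM network block rescues cells from 5-FOA so hits raise OD615 growth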); conditions: S. cerevisiae dse1pr::URA3 5-FOA growth, OD615, 2 d; at 10 µM; stronger effect = higher value; strain carries analog-sensitive mutant Cbk1 kinase
[7] = RAM signaling pathway blockade in yeast – S. cerevisiae, Pdr1DBD-CYC8 efflux-inhibited sensitized strain, primary screen (AID 1298;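 active means RAM network inhibition above 8.4% in each of two replicates, 3 SD over the compound average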;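 further: 0% = DMSO untreated cells without growth and 100% = 10 µM 1-NA-PP1 full growth; higher means more yeast growth rescued from 5-FOA killing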); conditions: S. cerevisiae cbk1-as DSE1-URA3 strain, 5-FOA growth OD615, 2 d; at 50 µM; stronger effect = higher value

CCC(=O)Nc1c2c(nn1-c1ccc(OC)cc1)CS(=O)C2 (configuration not stated)
inactive: growth inhibition [1] -6.53% | growth inhibition [2] 5.54% | viability increase [3] 0.56% | viability [4] 102% | viability [5] 94.1% | inhibition [6] 1.37% | RAM network inhibition [7] 2.55%

Oc1cnn(-c2ccccc2)c1
inactive: growth inhibition [1] -0.88% | growth inhibition [2] 3.54% | viability increase [3] -5.6% | viability [4] 92.8% | viability [5] 94.3% | inhibition [6] 0.91% | RAM network inhibition [7] -0.83%

COCCn1c(SCC(=O)OCc2ccccc2)nc2c1c(=O)[nH]c(=O)n2C
inactive: growth inhibition [1] 4.3% | growth inhibition [2] 1.99% | viability increase [3] 1.83% | viability [4] 98.6% | viability [5] 105% | inhibition [6] 0.815% | RAM network inhibition [7] 5.05%

C=CCSc1nnc(-c2cc(Br)ccc2N)c(=O)[nH]1
inactive: growth inhibition [1] -14.6% | growth inhibition [2] -18% | viability increase [3] 0.99% | viability [4] 102% | viability [5] 96.5% | inhibition [6] 0.7% | RAM network inhibition [7] 2.42%

Cc1ccc(-c2nc3ncccc3o2)cc1NC(=O)Cc1ccc(Cl)cc1
inactive: growth inhibition [1] -17.4% | growth inhibition [2] -10.8% | viability increase [3] -4.9% | viability [4] 81.8% | viability [5] 82.9% | inhibition [6] 2.07% | RAM network inhibition [7] 1.75%

CN(CCCNC(=O)Cn1cc2c(n1)CCCC2)C1CCCCC1
inactive: growth inhibition [1] -2.1% | growth inhibition [2] -0.155% | viability increase [3] -3.43% | viability [4] 99.2% | viability [5] 90.2% | inhibition [6] -1.29% | RAM network inhibition [7] 1.23%

CCOc1cccc(C2c3c(oc4cc(C)c(C)cc4c3=O)C(=O)N2CCCN(C)C)c1 (configuration not stated)
inactive: growth inhibition [1] 1.31% | growth inhibition [2] -0.895% | viability increase [3] -3.58% | viability [4] 92.9% | viability [5] 85.9% | inhibition [6] 1.8% | RAM network inhibition [7] 2.55%

CN1C(=O)/C(=C2\SC(=S)N(C(CCC(=O)O)C(=O)O)C2=O)c2ccccc21 (configuration not stated)
inactive: growth inhibition [1] 2.35% | growth inhibition [2] -1.85% | viability increase [3] -2.67% | viability [4] 107% | viability [5] 98.8% | inhibition [6] 1.11% | RAM network inhibition [7] 0.96%

O=C1CN(C(=O)COC(=O)C2CC(=O)N(Cc3ccco3)C2)c2ccccc2N1 (configuration not stated)
inactive: growth inhibition [1] -12% | growth inhibition [2] -16.7% | viability increase [3] -2.08% | viability [4] 102% | viability [5] 104% | inhibition [6] 1.06% | RAM network inhibition [7] 4.09%

CCC1CCCCN1Cc1nc2c(c(=O)n(C)c(=O)n2C)n1Cc1ccccc1 (configuration not stated)
inactive: growth inhibition [1] 6.88% | growth inhibition [2] -0.26% | viability increase [3] 3.7% | viability [4] 75.3% | viability [5] 74.4% | inhibition [6] 2.1% | RAM network inhibition [7] 2.14%

CCOC(=O)N1CCC(NC(=O)Cn2nc(Cc3ccncc3)c3ccccc3c2=O)CC1
inactive: growth inhibition [1] -6.68% | growth inhibition [2] 3.71% | viability increase [3] -0.79% | viability [4] 94% | viability [5] 95.7% | inhibition [6] -0.58% | RAM network inhibition [7] 0.52%

CCN(CCN(C)C)C(=O)Cn1ncc2c1-c1cc(C)ccc1OC2
inactive: growth inhibition [1] -11% | growth inhibition [2] -0.185% | viability increase [3] -0.91% | viability [4] 94.8% | viability [5] 102% | inhibition [6] 2.43% | RAM network inhibition [7] 2.3%

COc1cc2c(cc1OC)C(C(=O)Nc1ccc3c(c1)OCCO3)C(c1cccnc1)N(C)C2=O (configuration not stated)
inactive: growth inhibition [1] -4.64% | growth inhibition [2] -22.9% | viability increase [3] -6.9% | viability [4] 85.6% | viability [5] 87.9% | inhibition [6] 1.38% | RAM network inhibition [7] -0.57%

O=C(CN1CCN(c2ncccn2)CC1)NCCC1=CCCCC1
inactive: growth inhibition [1] -8.09% | growth inhibition [2] -27.1% | viability increase [3] -2.15% | viability [4] 94% | viability [5] 93.7% | inhibition [6] 1.9% | RAM network inhibition [7] 5.02%

Cn1nnnc1SCc1nc2ccccc2[nH]1
inactive: growth inhibition [1] -7.39% | growth inhibition [2] -5.67% | viability increase [3] 0.69% | viability [4] 101% | viability [5] 102% | inhibition [6] 0.215% | RAM network inhibition [7] 3.43%

Cc1c(C(=O)NCc2ccccc2)oc2ccc(S(=O)(=O)N3CCCC3)cc12
inactive: growth inhibition [1] -11.4% | growth inhibition [2] 3.53% | viability increase [3] -2.64% | viability [4] 97% | viability [5] 93.1% | inhibition [6] 1.49% | RAM network inhibition [7] 2.93%

CCC(CC)c1nnc(NC(=O)c2c(-c3ccccc3)noc2C)s1
inactive: growth inhibition [1] -10.7% | growth inhibition [2] 3.94% | viability increase [3] -1.44% | viability [4] 90.2% | viability [5] 93.9% | inhibition [6] 0.27% | RAM network inhibition [7] 2.57%

CN(C)CCNC(=O)c1cc2c(=O)n(C)c3ccccc3c2n1C
inactive: growth inhibition [1] 0.095% | growth inhibition [2] -1.67% | viability increase [3] -5.64% | viability [4] 52.9% | viability [5] 54.4% | inhibition [6] 1.12% | RAM network inhibition [7] -0.26%

COc1ccc(O)c(-c2[nH]ncc2C(=O)c2ccccc2C)c1
inactive: growth inhibition [1] -7.88% | growth inhibition [2] -5.12% | viability increase [3] -0.59% | viability [4] 100% | viability [5] 98.5% | inhibition [6] -0.045% | RAM network inhibition [7] -0.67%

COc1cccc(-c2nn(C)c3sc(C(=O)N4CCOCC4)cc23)c1
inactive: growth inhibition [1] 6.62% | growth inhibition [2] 9.91% | viability increase [3] -2.47% | viability [4] 97.5% | viability [5] 94.9% | inhibition [6] 1.45% | RAM network inhibition [7] 5.9%

O=C(Nc1nnc(-c2ccc3c(c2)OCCO3)o1)c1ccc(Cc2ccccc2)cc1
inactive: growth inhibition [1] -7.6% | growth inhibition [2] 6.34% | viability increase [3] -4.05% | viability [4] 46.1% | viability [5] 40.9% | inhibition [6] 1.59% | RAM network inhibition [7] 4.3%

Cc1c(Br)cc(C(=O)NCCCN2CCOCC2)c(C)c1C
inactive: growth inhibition [1] -0.405% | growth inhibition [2] -4.69% | viability increase [3] -3.23% | viability [4] 94.8% | viability [5] 93.6% | inhibition [6] 0.595% | RAM network inhibition [7] 0.82%

CCOC(=O)CSc1nc2c(c(=O)n1-c1ccc(OC)cc1)SCC2
inactive: growth inhibition [1] -4.98% | growth inhibition [2] -0.425% | viability increase [3] 0.37% | viability [4] 99.5% | viability [5] 98.6% | inhibition [6] 1.04% | RAM network inhibition [7] 7.6%

Cn1nc(-c2ccc(Cl)cc2)c2cc(C(=O)N3CCN(c4ccccn4)CC3)sc21
inactive: growth inhibition [1] -0.13% | growth inhibition [2] 28.7% | viability increase [3] -5.31% | viability [4] 37% | viability [5] 35.1% | inhibition [6] -0.47% | RAM network inhibition [7] 4.7%

Cc1cc(NC(=O)COn2nnc3ccc(Cl)cc32)no1
inactive: growth inhibition [1] -6.7% | growth inhibition [2] 1.51% | viability increase [3] 1.22% | viability [4] 94.3% | viability [5] 91.2% | inhibition [6] 0.535% | RAM network inhibition [7] 2.19%

CC(C)CNC1=CC(=O)CC(c2ccco2)C1 (configuration not stated)
inactive: growth inhibition [1] -13% | growth inhibition [2] -15.9% | viability increase [3] -1.92% | viability [4] 91.5% | viability [5] 93.8% | inhibition [6] 1.17% | RAM network inhibition [7] -0.73%

Cc1ccc(C(=O)c2ccccc2C(=O)O)c(O)c1
inactive: growth inhibition [1] -15.6% | growth inhibition [2] -4.92% | viability increase [3] 0.69% | viability [4] 94.8% | viability [5] 106% | inhibition [6] 0.835% | RAM network inhibition [7] 5.69%

Cc1nn(C)c(C)c1S(=O)(=O)N(CC(=O)Nc1nccs1)c1ccc(C(C)C)cc1
inactive: growth inhibition [1] -0.91% | growth inhibition [2] -7.29% | viability increase [3] -4.04% | viability [4] 99% | viability [5] 90.5% | inhibition [6] 2.3% | RAM network inhibition [7] 2.72%

O=C(Cn1cc2c(n1)CCCCC2)Nc1ccc(F)cc1F
inactive: growth inhibition [1] -4.89% | growth inhibition [2] 4.12% | viability increase [3] 0.49% | viability [4] 104% | viability [5] 97% | inhibition [6] 0.55% | RAM network inhibition [7] 2.75%

CCCCCCSc1nc2c(c(=O)[nH]c(=O)n2C)n1C
inactive: growth inhibition [1] -0.55% | growth inhibition [2] 22.7% | viability increase [3] -4.63% | viability [4] 82% | viability [5] 90.3% | inhibition [6] 0.395% | RAM network inhibition [7] 1.1%

O=C(c1ccc(S(=O)(=O)N2CCOCC2)cc1)N1CCN(c2ccccc2)CC1
inactive: growth inhibition [1] -12.5% | growth inhibition [2] 2.02% | viability increase [3] 0.13% | viability [4] 93.7% | viability [5] 101% | inhibition [6] 1.82% | RAM network inhibition [7] 1.64%

Cc1c(C(=O)NCCN2CCOCC2)oc2ccc(S(=O)(=O)N3CCCCCC3)cc12
inactive: growth inhibition [1] -3.55% | growth inhibition [2] -1.55% | viability increase [3] -2.1% | viability [4] 86.1% | viability [5] 90.6% | inhibition [6] 1.15% | RAM network inhibition [7] -1.39%

Cc1oc2c(c(=O)c1C)C(=O)CC(c1ccccc1)C2 (configuration not stated)
inactive: growth inhibition [1] -10.3% | growth inhibition [2] -15.9% | viability increase [3] -3.41% | viability [4] 88.5% | viability [5] 91% | inhibition [6] 0.115% | RAM network inhibition [7] -1.15%

CCOc1cccc(C(=O)Nc2cccc(-c3nnc(-c4ccccc4)o3)c2)c1
inactive: growth inhibition [1] -8.09% | growth inhibition [2] 6.69% | viability increase [3] -3% | viability [4] 51.9% | viability [5] 48.5% | inhibition [6] 0.02% | RAM network inhibition [7] 2.46%

O=C(O)c1ccccc1SC1CC(=O)N(C2CCCCC2)C1=O (configuration not stated)
inactive: growth inhibition [1] -14.3% | growth inhibition [2] -1.75% | viability increase [3] -2.78% | viability [4] 90.7% | viability [5] 94.3% | inhibition [6] 1.17% | RAM network inhibition [7] 1.06%

CCSc1nc2c([nH]c3ccccc32)c(=O)n1C
inactive: growth inhibition [1] -14.2% | growth inhibition [2] -9.45% | viability increase [3] -4.7% | viability [4] 105% | viability [5] 100% | inhibition [6] 3.67% | RAM network inhibition [7] 0.53%
